# Screening data (PubChem)
# APP 5'UTR act – APP 5'UTR luciferase reporter activation; SH-SY5Y APP 5'UTR luciferase reporter, luminescence; zero percent = DMSO vehicle wells; activation, % at 2 µM; hit rate 1% among 190,000; AID 1276;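 active = activation above a set limit, based on mean plus 3 SD of controls, cut at about 140% in these data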
# NF-kB expr up – NF-kB expression increase, human neuronal cells | NF-kB reporter expression; hits give high values | fold change at 12.5 µM | hit rate 1.6% among 190,000 | AID 1239; in the data active = fold change above about 3.3
# STAT1 act – activators of IFN-gamma induced STAT1 signaling | NIH 3T3 STAT1-luciferase reporter, luminescence; 100% = IFN-gamma alone, no compound | activation (% of control), % at 5.5 µM | hit rate 2.6% among 200,000 | AID 932;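 active = activation above the screen-wide mean activation plus 3 SD, cut at about 130% in these data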;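 note: raw ratio to IFN-gamma control signal so 100% means no change and 0% no light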
# STAT1 inh – inhibitors of IFN-gamma induced STAT1 signaling; NIH 3T3 STAT1-luciferase reporter, luminescence; inhibition, % at 5.5 µM; hit rate 0.35% among 200,000; AID 920;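 active = inhibition above a set limit, the mean inhibition across all tested compounds plus 3 SD, cut at about 34% in these data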;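 note: 0% = IFN-gamma with DMSO and 100% = IFN-gamma with 300 µM nifuroxazide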
# STAT3 act – increases IL-6 driven STAT3 reporter signal; U3A cells, IL-6 STAT3-luciferase reporter, luminescence; 100% = signal with IL-6 EC80 alone; activation (% of control), % at 5.6 µM; hit rate 0.91% among 190,000; AID 871;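 active = activation above the screen-wide mean of compound activation plus 3 SD, cut at about 130% in these data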;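 note: 0% = background luminescence of wells with medium and substrate only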
#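 Material: human STAT1-deficient U3A cells with stable STAT3-luciferase reporter / Probe or stimulus: IL-6 stimulus at 33 ng/mL final / Schedule: 1 h compound pre-exposure, 6 h IL-6 stimulation, 37 °C / Technique: luminescence / Read-out basis: percent of IL-6-only median luminescence / Control set: IL-6-only high control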
# STAT3 blocker – reduces IL-6 driven STAT3 reporter signal; U3A cells, IL-6 STAT3-luciferase reporter, luminescence; host cell line lacks STAT1; inhibition, % at 5.5 µM; hit rate 0.89% among 190,000; AID 862;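 active = inhibition above the mean inhibition across all screened compounds plus 3 SD, cut at about 44% in these data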;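 note: 0% = DMSO only wells and 100% = 100 µM nifuroxazide control wells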
# * hit, by the source's call; . = no result shown. Only some compounds are listed: those with a hit (about 4.9% of all), similar ones and a draw of the others.
SMILES,APP 5'UTR act,NF-kB expr up,STAT1 act,STAT1 inh,STAT3 act,STAT3 blocker
COC(=O)c1ccc(C(=O)OC)c(NC(=O)CN(c2ccccc2)S(=O)(=O)N(C)C)c1,10,0.99,93,6,99,7
CS(=O)(=O)N1CCc2cc(-c3csc(NC(=O)C(c4ccccc4)c4ccccc4)n3)ccc21,-11,0.63,110,-11,78,30
CCCc1nc2c(c(=O)c3ccccc3n2C)c(=O)n1-c1ccc(F)cc1,5,1.2,108,-9,119,-27
O=C(COC(=O)CCc1nc2ccccc2s1)NCc1ccco1,22,1.1,100,0,98,10
CCCCc1ccc(-c2ccc(Br)cc2O)nc1,29,5.5*,140*,-43,82,26
Cc1c(C(=O)OC2CCCC2C)[nH]c2c1C(=O)CCC2 (stereo not given),25,2,110,-10,87,16
Cc1nc2scc(-c3ccc(C(C)(C)C)cc3)c2c(=O)n1N,4,0.6,91,10,83,27
O=C(Nc1ccc(Nc2ccccc2)cc1)c1ccco1,94,4.2*,134*,-37,98,1
COc1ccc2nc(SCc3ccccc3C)nc(C)c2c1,72,1.8,108,-9,101,-2
Cc1cc(-c2nnc(CCC(=O)N(CC3CCC3)CC3CCCO3)o2)no1 (stereo not given),27,1.9,121,-24,113,-10
CCN(C(=O)CSc1nnc(C)n1-c1ccccc1)C1CCS(=O)(=O)C1 (stereo not given),7,1,100,0,102,-1
COc1ccc(CCc2nc(-c3ccc(-n4cccc4)cc3)no2)cc1,11,1.2,100,0,88,23
O=C(Nc1nc2ccc(Cl)cc2s1)c1ccc(Br)o1,112,3.5*,148*,-52,87,14
CCCCNC(=O)NNC(=O)COc1cccc(C)c1C,2,1.1,94,7,105,-3
Cc1cc(C)c2c(N)c3cccc(C)c3nc2n1,-27,0.97,148*,-53,120,-16
O=C(Oc1c(CN2CCOCC2)cc(Cl)c2cccnc12)c1ccccc1Cl,-53,1.7,99,2,96,5
CCOC(=O)c1nc(-c2ccccc2)oc1N1CCOCC1,-8,1.2,101,-1,103,-5
CC(=O)Nc1ccc(Nc2nc(C)nc3c2oc2ccccc23)cc1,4,0.54,99,1,92,15
O=[N+]([O-])c1ccc(S(=O)(=O)N/N=C/c2ccco2)cc1,13,1,102,-4,102,2
Cn1c(-c2ccccc2)c(/C=N/NC(=O)c2cccnc2)c2ccccc21,4,1.2,131*,-36,131,-34
CCN(CC)C(=O)CSc1nc(-c2ccccc2)ccc1C#N,19,1.2,132*,-38,94,12
COc1cccc(NC(=O)Nc2ccc3nsnc3c2)c1,.,1.8,131*,-35,94,12
Nc1ccccc1NC(=O)c1ccccc1,44,3.9*,104,-4,106,-2
COc1ccc(C2=NOC(CNC(N)=S)C2)cc1 (stereo not given),115,4.3*,106,-8,83,22
CCCCCCn1c(-c2cccs2)n[nH]c1=S,-25,0.94,104,-6,99,8
COc1ccc(NS(=O)(=O)c2cc(NC(=O)/C=C/c3ccccc3OC)ccc2N2CCCCC2)cc1,18,0.92,97,4,100,9
CCCOc1ccc(CN(CCO)CCO)cc1[N+](=O)[O-],-19,0.95,112,-13,133*,-38
CC1CCN(c2nc(-c3cccnc3)nc3scc(-c4ccccc4)c23)CC1,-4,0.9,97,3,96,9
COc1ccc(C(C)(C)C)cc1NC(=O)CNc1cccc2ccccc12,-3,0.93,97,3,136*,-40
